# In the library only some 2.1% were active in any assay of this set; here they are far more common.
# TNF necrop inh: blocks TNF-alpha induced death of Jurkat FADD-/- cells; Jurkat FADD-/- TNF necroptosis rescue, ATP luminescence, 24 h; 0 = TNF only, 100 = no-TNF cells; activation (protection from cell death), % at 10 µM; hit rate 0.068% among 220,000; AID 463075;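 active means activation, meaning protection from cell death, of at least 50% relative to plate controls; inactive means activation below 50%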;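 further: necroptosis triggered by 40 ng/mL TNF-alpha added together with compound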
# m-calpain inh: calpain II (pig) inhibition. purified calpain II, fluorogenic peptide substrate, 30 min. inhibition, % at 16 µM. hit rate 0.37% among 220,000. AID 1236;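 active means inhibition above about 50%, limit read from the data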
# Pf gamet viab: kills late stage P. falciparum gametocytes; hit rate 0.065% among 150,000; P. falciparum stage V gametocytes, ATP luminescence, 24 h; inhibition, % at 10.9 µM;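 active means inhibition above the mean plus 3 SD of compounds within the control limits, set per campaign, cut at about 38% in these data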
# RBBP9 inhibitor: inhibitors of human serine hydrolase RBBP9; inhibition, % at 7.94 µM; O75884; hit rate 0.2% among 220,000; AID 1515; recombinant RBBP9, FP-Rh probe fluorescence polarization;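 active means inhibition above the campaign mean of all tested compounds plus 3 SD, cut at about 14% in these data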
# Target sequence (O75884 whole entry, looked up): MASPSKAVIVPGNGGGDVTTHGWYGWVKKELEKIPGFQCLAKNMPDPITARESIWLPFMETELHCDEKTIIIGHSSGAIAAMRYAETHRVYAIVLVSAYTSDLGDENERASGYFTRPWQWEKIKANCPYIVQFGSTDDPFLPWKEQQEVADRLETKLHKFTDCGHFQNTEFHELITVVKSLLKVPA
#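 Test system – recombinant human RBBP9 · Input – RBBP9 2.5 µM in dispensing solution, pre-mixing · Medium – Tris buffer pH 8.0, NaCl, Pluronic · Schedule – preincubation 30 min plus labeling 45 min at 25 °C · Measured by – fluorescence polarization · Measure – % inhibition · Controls – DMSO and no-protein wells · Replicates – one well per compound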
# Wee1 degr inh: inhibitors of human Wee1 degradation; hit rate 1.2% among 220,000; reporter increase, % at 5 µM; P30291; HeLa Luc-Wee1K328M stability, luciferase luminescence; 100% = proteasome inhibitor MG132 effect; AID 1321;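 active means activation above the mean of all tested compounds plus 3 SD, set per screening run, cut at about 8.8% in these data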;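 further: cells exposed to compound for 20 h before luminescence read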
# zVAD death inh: blocks zVAD induced death of L929 cells; viability rescue, % at 10 µM; L929 zVAD necroptosis rescue, ATP luminescence, 24 h; with zVAD 60 µM; hit rate 0.38% among 220,000;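 active means activation, scaled between plate controls, above about 75%, limit read from the data; inactive means activation under that limit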
# A number is an active result; 0 = inactive; - = no result shown.
SMILES,TNF necrop inh,m-calpain inh,Pf gamet viab,RBBP9 inhibitor,Wee1 degr inh,zVAD death inh
CC(C)NC(=O)c1cc2n(n1)C(C(F)(F)F)CC(c1ccco1)N2 (stereo not drawn),0,0,0,0,0,0
CCCCN=C(C)c1c(O)c2ccccc2oc1=O,0,73,0,0,0,0
COc1cc(/C=C(\C#N)c2nnc(N3CCOCC3)n2-c2ccccc2)ccc1O,0,0,0,0,0,0
CN(C)S(=O)(=O)c1ccc2c(c1)nc(CCC(=O)NCc1ccc(Cl)cc1)n2C,0,50.8,-,0,0,0
Oc1cccc(Nc2nc(O)c(/C=C3\C=Nc4ccccc43)s2)c1,0,0,0,17.1,0,0
Cc1cccc(C)c1-n1cccc1/C=C1\SC(=S)N(c2cccc(C(=O)O)c2)C1=O,0,110.5,0,0,0,0
O=C(NC1CCC(Oc2ccc(C(=O)O)cc2)CC1)NC12CC3CC(CC(C3)C1)C2 (stereo not drawn),-,-,0,-,-,-
Cc1ccc(CCC(=O)Nc2ccc(N(C)C)cc2)o1,-,-,0,-,-,-
CCOC(=O)C1=C(C)NC(=S)N(C(C)=O)C1c1ccc(Cl)cc1 (stereo not drawn),0,0,-,0,0,0
COc1ccccc1NC(=O)c1cnc(SC)nc1,-,-,0,-,-,-
Cc1cc(NS(=O)(=O)c2ccc(NC(=S)NC(=O)c3ccc(C(C)(C)C)cc3)cc2)no1,0,63.5,0,0,0,0
CC(CCc1ccccc1)NC(=O)COC(=O)C1CCC(C(C)(C)C)CC1 (stereo not drawn),0,0,0,0,0,0
Cc1ccc(C(=O)Nc2cnc3ccccc3c2)cc1,0,0,-,0,0,0
COc1ccc(CNC(=O)C2CCN(S(=O)(=O)c3ccc(-c4nn[nH]n4)cc3)CC2)cc1,0,51,-,0,0,0
CCCN1C(=O)S/C(=C\c2ccc(N3CCOCC3)o2)C1=O,0,0,0,0,0,0
O=C(Nc1cccnc1)c1cccs1,0,64.2,-,0,0,0
Cc1cc(OCC(=O)Nn2cnnc2)ccc1Br,0,0,-,0,0,0
CCCN(Cc1ccccc1)C(=S)NC(=O)c1ccccc1[N+](=O)[O-],0,0,0,0,0,0
CN1CCN(C(=O)c2ccccc2NC(=O)Cc2ccccc2)CC1,0,0,0,0,10.2,0
CC(=O)C1=C(O)C(=O)N(c2ccc(Br)cn2)C1c1ccc(Br)cc1 (stereo not drawn),0,0,0,0,10.5,0
CC(=O)Nc1cc(C(=O)OC(C(=O)c2ccccc2)c2ccccc2)ccc1C (stereo not drawn),0,66.5,0,0,0,0
CCn1cc(/C=C/C(=O)Nc2ccn(Cc3c(F)c(F)cc(F)c3F)n2)cn1,78.3,0,-,0,0,0
CC(C)n1nnnc1-c1ccc(Cl)cc1,0,0,0,0,0,0
Cc1cc(NCCCN2CCOCC2)n2ncc(-c3ccccc3)c2n1,0,0,0,0,11,0
O=C(CSc1n[nH]c(=O)[nH]c1=O)c1ccc([N+](=O)[O-])cc1,0,0,0,0,12,0
SMILES,TNF necrop inh,m-calpain inh,Pf gamet viab,RBBP9 inhibitor,Wee1 degr inh,zVAD death inh
CC(=O)C1=C(O)C(=O)N(c2ccc(Br)cn2)C1c1ccc(F)cc1 (stereo not drawn),0,0,0,0,10.6,0
CCOC(=O)c1ccc(NC(=O)CSC(=S)N2CCOCC2)cc1,0,0,0,0,0,0
CN(/N=C/c1ccncc1)c1cnc2ccccc2n1,0,0,0,0,10.0,0
Cc1ccc(-c2nnn(CC(=O)N(CC3CCCO3)C(C(=O)NC3CCCC3)c3ccc(F)cc3)n2)o1 (stereo not drawn),0,0,0,0,0,0
COc1ccc(N2C(=O)N(Cc3ccc(C)cc3)c3ccccc3S2(=O)=O)cc1,0,50.2,-,0,0,0
COc1ccc(CCNC(=O)Cn2c([N+](=O)[O-])cnc2C)cc1OC,0,0,0,0,11,0
Cc1cc(NC(=O)c2ccc(Cl)cc2)c(C)cc1O,0,0,0,0,0,0
CCCCCOC(=O)CSc1nc2c(c(=O)[nH]c(=O)n2C)n1CCc1ccccc1,0,0,0,0,9.9,0
Nc1nc2ncc(-c3ccsc3)c(N)n2n1,0,0,0,0,0,0
C=CCN(C(=O)c1csnn1)C(C(=O)NC(C)(C)C)c1ccncc1 (stereo not drawn),0,0,0,0,0,0
Cc1cccn2c(CNCCCn3ncc4ccccc43)c(C(=O)N3CCCCC3)nc12,0,0,0,0,10,0
CCn1c(SCC(=O)Nc2cc(C)on2)nc2sc3c(c2c1=O)CCCC3,0,0,0,0,0,0
C=C(C)Cn1c(CCCNC(=O)C(C)(C)C)nc2ccccc21,0,0,-,0,0,0
CCOC(=O)N1CCN(CC(=O)Nc2sccc2C#N)CC1,0,82,-,0,0,0
CC1(C)C(=O)OC(c2c(F)c(F)c(F)c(F)c2F)C2(CCCCC2)C1=O (stereo not drawn),0,57,0,0,0,0
O=C(Nc1ncc(Cc2ccccc2)s1)C1=NCCN1,0,0,38,0,0,0
CC(C)C1N=C(c2ccc3c(c2)OCO3)CC(c2ccccc2O)N1 (stereo not drawn),0,0,-,0,9.4,0
COc1ccc(NC(=O)C/C(C)=N/NC(=O)C(=O)NC(C)C)c(OC)c1,0,0,0,0,9.7,0
COC(=O)C1=C(C)N(C)C(=S)NC1c1ccc(OC)cc1OC (stereo not drawn),0,0,-,0,0,0
CCOc1cc(C(=O)Nn2cnnc2)cc(OCC)c1OCC,0,0,0,0,8.9,0
COc1cccc2cc(C(=O)Oc3ccc(NC(C)=O)cc3)c(=O)oc12,0,0,0,0,0,0
Cc1ccc(NC(=O)c2ccc(F)cc2F)cc1NS(C)(=O)=O,0,0,0,0,9.2,0
Clc1ccc(-c2nnc3n2CCCCC3)cc1,0,0,-,0,0,0
COCCn1c(SCC(=O)NCc2ccc3c(c2)OCO3)nnc1-c1c[nH]c2ccccc12,0,0,-,0,0,0
O=C1c2ccccc2C(O)N1Cc1cccs1 (stereo not drawn),0,0,55,0,0,0
CCCCNC(=O)c1onc(CSc2ccc(F)c(F)c2)c1C(=O)O,0,0,-,0,0,0
Cc1cc(=O)[nH]c(SCc2nc3ncccn3c2Br)n1,0,0,0,0,0,0
Cc1cc(NC(=O)CSc2nc3ccsc3c(=O)n2CCCC(=O)NCCc2ccccc2)no1,0,50.3,0,0,0,0
CC(NC(=O)c1cc(Br)ccc1Cl)c1ccccc1 (stereo not drawn),79.7,0,0,0,0,0

# Screening data from PubChem.
